According to paper PMC3530929 (Journal of medicinal chemistry, 2012):
Entries after “also recorded” stand apart in the source; their conditions may differ. Each block holds one molecule with its values, some of them ahead of it.

Experiments:
[1] = target: T1, trypsin-like (T-L) activity of the proteasome (Oryctolagus cuniculus, UniProt G1SWK8); assay: In vitro T-L proteasome inhibition, fluorogenic assay; assay type: biochemical, rabbit; settings: read-out: T-L inhibition at 10 μM (cells printed ND)
T1 sequence (G1SWK8 1-271): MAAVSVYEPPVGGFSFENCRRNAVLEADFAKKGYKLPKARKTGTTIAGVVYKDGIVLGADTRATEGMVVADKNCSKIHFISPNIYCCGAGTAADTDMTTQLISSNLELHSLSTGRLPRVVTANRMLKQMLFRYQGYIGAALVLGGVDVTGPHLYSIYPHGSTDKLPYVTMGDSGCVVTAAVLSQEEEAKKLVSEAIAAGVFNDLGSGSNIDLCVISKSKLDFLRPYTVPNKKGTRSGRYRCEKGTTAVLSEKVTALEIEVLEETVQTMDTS

[2] = Stability at room temperature; assay type: physicochemical; settings: for stability at room temperature: 1H NMR in deuterated DMSO up to 3 weeks, HPLC and LCMS in tris buffer
[3] = Stability in biological media by HPLC; assay type: physicochemical; settings: DMEM and RPMI-1640 without serum, 10 μM, 1% DMSO, 37 °C, 1, 3, 5, 7 days
Procedure, shortened: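 A 1 mM DMSO stock from fresh powder was diluted into serum-free DMEM or RPMI (10 μM final, 1% DMSO), with 5 replicates per medium, and kept at 37 °C. Vials were removed on days 1, 3, 5 and 7, chilled to 0 °C on ice and analysed at once by HPLC. Conditions: C18, 5 μm, 4.6×150 mm, isocratic 35% or 50% CH3CN/water with 0.1% TFA depending on compound, 1 ml/min, 30 min. Peak area was plotted against day.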

[4] = system: rabbit 20S proteasome CT-L activity; assay: Dialysis using purified rabbit 20S proteasome; assay type: biochemical; settings: for mode of CT-L proteasome inhibition (reversible or irreversible): concluded from dialysis; for recovery of CT-L activity during dialysis: dialysis up to 18 h at 4 °C
Procedure, shortened: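 Test compound at 10 μM, or 0.1% DMSO vehicle, was added to rabbit 20S proteasome (1.5 nM final) in 50 mM Tris-HCl pH 7.6 and held 30 min at room temperature. The mixture was dialysed (3,500 MWCO) against assay buffer at 4 °C and sampled at 0, 0.5, 1, 4, 8 and 18 h. CT-L activity was assayed per the earlier method and normalised to the DMSO control.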

[5] = target: T2, chymotrypsin-like (CT-L) activity of the 20S proteasome (Oryctolagus cuniculus, UniProt G1T4Q9); assay: In vitro CT-L proteasome inhibition, fluorogenic assay; assay type: biochemical, rabbit; settings: for IC50: CT-L inhibitory activity IC50, in vitro
T2 sequence (G1T4Q9 60-263): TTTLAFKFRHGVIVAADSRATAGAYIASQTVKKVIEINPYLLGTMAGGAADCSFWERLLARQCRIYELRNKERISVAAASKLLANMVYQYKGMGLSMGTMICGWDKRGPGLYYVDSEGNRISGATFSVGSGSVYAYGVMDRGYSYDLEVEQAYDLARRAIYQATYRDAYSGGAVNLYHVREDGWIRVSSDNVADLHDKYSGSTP

[6] = system: ubiquitinated cellular proteins in MDA-MB-468 cells; assay: Ubiquitination by Western blot analysis; assay type: cell-based, human; settings: MDA-MB-468, 11 hours, various concentrations

Compound: O=C(O)CSc1cc(NS(=O)(=O)c2cccs2)c2ccccc2c1O [Compound 1, 2-(1-Hydroxy-4-(thiophene-2-sulfonamido)naphthalen-2-ylthio)acetic acid]
inhibition at 10 µM [1]: < 70%
stability at room temperature [2]: stable at room temperature for up to two weeks
impurities (oxidized material) after 2 weeks ([2]; room temperature, after 2 weeks): 3–5%
stability in biological media (HPLC peak area) [3]: stable up to 7 days at 37 °C
mode of CT-L proteasome inhibition (reversible or irreversible) [4]: irreversibly; also recorded: irreversible
recovery of CT-L activity during dialysis [4]: did not show any recovery

Compound: O=S(=O)(Nc1cc(Sc2nnn[nH]2)c(O)c2ccccc12)c1ccc(-c2ccc(F)cc2)cc1 [Compound 15j, N-(3-(1H-tetrazol-5-ylthio)-4-hydroxynaphthalen-1-yl)-4′-fluorobiphenyl-4-sulfonamide]
IC50 [5]: ~200 nM
fold improved CT-L inhibitory activity ([5]; compared with compound 1): up to 20 fold

Compound: O=S(=O)(Nc1cc(Sc2nnn[nH]2)c(O)c2ccccc12)c1ccc(Cl)c(Cl)c1 [Compound 36, N-(3-(1H-tetrazol-5-ylthio)-4-hydroxynaphthalen-1-yl)-3,4-dichlorobenzenesulfonamide]
selectivity CT-L versus T-L (in words) ([5]; in vitro): equipotent against CT-L and T-L activities

Compound: O=S(=O)(Nc1cc(Sc2nnn[nH]2)c(O)c2ccccc12)c1ccc(C2CCCCC2)cc1 [Compound 15h, N-(3-(1H-tetrazol-5-ylthio)-4-hydroxynaphthalen-1-yl)-4-cyclohexylbenzenesulfonamide]
IC50 [5]: ~200 nM
fold improved CT-L inhibitory activity ([5]; compared with compound 1): up to 20 fold

Compound: O=C(O)CCSc1cc(NS(=O)(=O)c2cccs2)c2ccccc2c1O [Compound 11d, 3-(1-Hydroxy-4-(thiophene-2-sulfonamido)naphthalen-2-ylthio)propanoic acid]
fold decreased potency (CT-L) ([5]; extended side chain, compared with compound 1): 2 fold

Compound: O=S(=O)(Nc1cc(Sc2nnn[nH]2)c(O)c2ccccc12)c1ccc(-c2ccccc2)s1 [Compound 15f, N-(3-(1H-tetrazol-5-ylthio)-4-hydroxynaphthalen-1-yl)-5-phenylthiophene-2-sulfonamide]
IC50 [5]: ~200 nM
fold improved CT-L inhibitory activity ([5]; compared with compound 1): up to 20 fold
stability at room temperature [2]: stable at room temperature for up to two weeks

Compound: O=S(=O)(Nc1cc(Sc2nnn[nH]2)c(O)c2ccccc12)c1ccc(-c2ccccc2)cc1 [Compound 15e, N-(3-(1H-tetrazol-5-ylthio)-4-hydroxynaphthalen-1-yl)biphenyl-4-sulfonamide]
IC50 [5]: ~200 nM
fold improved CT-L inhibitory activity ([5]; compared with compound 1): up to 20 fold

Compound: O=S(=O)(Nc1cc(Sc2nnc[nH]2)c(O)c2ccccc12)c1ccc(-c2ccccc2)cc1 [Compound 25]
stability at room temperature [2]: stable at room temperature for up to two weeks

IC50 [5]: > 100000 nM
Compound: O=C(O)CSc1ccc(NS(=O)(=O)c2cccs2)c2ccccc12 [Compound 23, 2-(4-(Thiophene-2-sulfonamido)naphthalen-1-ylthio)acetic acid]

Compound: O=S(=O)(Nc1cc(Sc2nnn[nH]2)c(O)c2ccccc12)c1cccs1 [Compound 15d, N-(3-(1H-tetrazol-5-ylthio)-4-hydroxynaphthalen-1-yl)thiophene-2-sulfonamide]
selectivity CT-L versus T-L (in words) ([5]; in vitro): more selective for T-L over CT-L

Compound: O=S(=O)(Nc1cc(Sc2ncn[nH]2)c(O)c2ccccc12)c1ccc(-c2ccc(F)cc2)cc1 [Compound 27, N-(3-(1H-1,2,4-triazol-3-ylthio)-4-hydroxynaphthalen-1-yl)-4′-fluorobiphenyl-4-sulfonamide]
fold improved CT-L inhibitory activity ([5]; compared with compound 1): up to 20 fold

Compound: O=S(=O)(Nc1cc(Sc2nnn[nH]2)c(O)c2ccccc12)c1ccc(Cl)cc1 [Compound 35, N-(3-(1H-tetrazol-5-ylthio)-4-hydroxynaphthalen-1-yl)-4-chlorobenzenesulfonamide]
selectivity CT-L versus T-L (in words) ([5]; in vitro): equipotent against CT-L and T-L activities

Compound: O=S(=O)(Nc1cc(Sc2ncn[nH]2)c(O)c2ccccc12)c1ccc(Oc2ccccc2)cc1 [Compound 29, N-(3-(1H-1,2,4-triazol-3-ylthio)-4-hydroxynaphthalen-1-yl)-4-phenoxybenzenesulfonamide]
fold improved CT-L inhibitory activity ([5]; compared with compound 1): up to 20 fold
selectivity for CT-L over T-L activity ([5]; in vitro): 28 fold

Compound: O=S(=O)(Nc1cc(Sc2nnn[nH]2)c(O)c2ccccc12)c1ccc(Oc2ccccc2)cc1 [Compound 15k, N-(3-(1H-tetrazol-5-ylthio)-4-hydroxynaphthalen-1-yl)-4-phenoxybenzenesulfonamide]
fold improved CT-L inhibitory activity ([5]; compared with compound 1): up to 20 fold
stability in biological media (HPLC peak area) [3]: stable up to 7 days at 37 °C

Compound: O=S(=O)(Nc1cc(Sc2nnn[nH]2)c(O)c2ccccc12)c1ccc(-c2ccc(C(F)(F)F)cc2)cc1 [Compound 39, N-(3-(1H-tetrazol-5-ylthio)-4-hydroxynaphthalen-1-yl)-4′-(trifluoromethyl)biphenyl-4-sulfonamide]
stability in biological media (HPLC peak area) [3]: stable up to 7 days at 37 °C
mode of CT-L proteasome inhibition (reversible or irreversible) [4]: irreversibly; also recorded: irreversible
recovery of CT-L activity during dialysis [4]: did not show any recovery
ubiquitination / accumulation of ubiquitinated cellular proteins [6]: concentration-dependent increase in ubiquitination; also recorded: induced the accumulation of ubiquitinated cellular proteins
